One may read the Ki as a dissociation constant, usually derived from enzyme kinetics or from competition with a known ligand. One may read the Km as the substrate concentration at which the rate is half of its maximum. One may read the kcat as the number of substrate molecules converted per active site and unit of time at saturation. What is called kcat/KM is the turnover number divided by the Michaelis constant.

Where two headings read alike, the source gives them in different places. Marks after values point to notes of the source that are not given here.

The subject of data set [1] is HT-1080 xenografts. The note with it: ref [19], cited from earlier work.
The target of data set [2] is MMP-7. To be noted: ref [37]; cited from earlier work.
Data set [3] relates to albumin. To be noted: ref [26]; cited from earlier work.
Data set [4] has as its system gelatinases (MMP-2 and MMP-9) versus other MMP family members. To be noted: ref [23], [24]; cited from earlier work.
The conditions of data set [5]: ref [23]; cited from earlier work.
In data set [6] the target is T1, MMP-2 (Homo sapiens, UniProt P08253).
T1 sequence (P08253 110-660): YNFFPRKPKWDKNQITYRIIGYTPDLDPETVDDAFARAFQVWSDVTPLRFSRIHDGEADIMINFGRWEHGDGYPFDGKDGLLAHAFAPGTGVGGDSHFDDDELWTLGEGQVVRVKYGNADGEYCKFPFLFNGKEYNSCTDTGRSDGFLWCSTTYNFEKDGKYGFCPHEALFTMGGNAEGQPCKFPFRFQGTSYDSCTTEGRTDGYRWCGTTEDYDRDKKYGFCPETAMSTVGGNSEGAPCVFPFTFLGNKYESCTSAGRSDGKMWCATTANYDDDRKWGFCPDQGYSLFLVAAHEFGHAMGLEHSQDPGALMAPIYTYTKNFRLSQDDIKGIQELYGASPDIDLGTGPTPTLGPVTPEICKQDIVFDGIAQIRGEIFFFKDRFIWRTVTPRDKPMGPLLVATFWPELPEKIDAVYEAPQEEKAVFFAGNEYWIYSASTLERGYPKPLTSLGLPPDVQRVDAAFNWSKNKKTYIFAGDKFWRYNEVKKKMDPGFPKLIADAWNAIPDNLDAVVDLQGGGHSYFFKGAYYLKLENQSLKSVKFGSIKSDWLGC
To be noted: ref [23]; cited from earlier work.

The target in data set [7] is T2, MMP-9 (Homo sapiens, UniProt P14780). To be noted: ref [23]; cited from earlier work.
Data set [8] addresses T1, MMP-2. Nature of the data set: Enzyme kinetics. It is filed as biochemical. To be noted: λexcitation = 780 nm, λemission = 810 nm; for kcat: Michaelis-Menten; for Km: ± standard error of the mean.
A short description of data set [9]: Triple-helix melting temperature. The data set is classed as physicochemical. The note with it: from fluorescence melting curves; Table 1.
The target in data set [10] is T2, MMP-9. The data set can be described thus: Enzyme kinetics. It is filed as biochemical. The note with it: λexcitation = 780 nm, λemission = 810 nm; for kcat: Michaelis-Menten; for Km: ± standard error of the mean.
A short description of data set [11]: Fluorescence quenching efficiency, intact vs completely hydrolyzed. The data set is classed as physicochemical. The note with it: from variable temperature absorbance spectra and variable temperature fluorescence melting curves.
Data set [12] has as its system gelatinases (MMP-2 and MMP-9) versus other MMP family members. The data set can be described thus: Substrate selectivity for gelatinases within the MMP family. To be noted: authors' summary statement. It is filed as biochemical.
The nature of data set [13]: Variable temperature absorbance spectra. The data set is classed as physicochemical. To be noted: room temperature, PBS. An outline of the steps: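 Dye-labelled triple-helical peptide conjugates in PBS; absorbance spectra recorded across a range of temperatures. Quenching efficiency was derived from these spectra together with variable-temperature fluorescence melting curves.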

For data set [14], the system named is HT-1080 xenografted tumors (gelatinase activity). Nature of the data set: FMT imaging of mice bearing HT-1080 fibrosarcoma xenografts. To be noted: 2 nmol i.v.

T2 sequence (P14780 94-707): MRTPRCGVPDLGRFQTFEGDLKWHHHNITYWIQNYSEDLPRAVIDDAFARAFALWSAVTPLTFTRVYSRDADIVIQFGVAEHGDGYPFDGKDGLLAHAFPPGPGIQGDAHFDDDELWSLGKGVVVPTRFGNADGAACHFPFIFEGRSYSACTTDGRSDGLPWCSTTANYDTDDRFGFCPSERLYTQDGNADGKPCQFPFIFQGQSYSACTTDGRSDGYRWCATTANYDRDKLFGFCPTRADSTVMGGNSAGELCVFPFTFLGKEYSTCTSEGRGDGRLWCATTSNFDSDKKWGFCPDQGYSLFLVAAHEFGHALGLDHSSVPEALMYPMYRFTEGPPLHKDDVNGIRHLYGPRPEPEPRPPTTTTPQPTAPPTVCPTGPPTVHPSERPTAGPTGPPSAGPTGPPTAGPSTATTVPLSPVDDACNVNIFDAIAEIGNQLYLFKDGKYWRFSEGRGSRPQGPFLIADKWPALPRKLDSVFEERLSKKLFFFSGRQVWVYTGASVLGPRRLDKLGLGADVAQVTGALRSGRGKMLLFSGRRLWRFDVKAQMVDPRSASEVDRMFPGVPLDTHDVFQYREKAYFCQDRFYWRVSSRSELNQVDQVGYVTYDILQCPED

On to `CC1(C)SCCN(S(=O)(=O)c2ccc(Oc3ccncc3)cc2)[C@H]1C(=O)NO` [Prinomastat, reference compound], for which the “reduction of tumor-associated fluorescence on co-administration” value in [1] (with MMPSense, HT-1080 xenografts) is 2.5 fold. Further, in data set [2], the Ki was 54 nM.

With `CC1(C)C(/C=C/C=C/C=C/C=C2/N(CCC(=O)O)c3ccc4ccccc4c3C2(C)C)=[N+](CCC(=O)O)c2ccc3ccccc3c21.[Br-]` [cypate], in data set [3], the “binding affinity to albumin” value is recorded as “good binding affinity”.

As to “(GPO)5GPK(Mca)GPPG~VVGEK(Dnp)GEN(GPO)5-NH2 [fTHP]”, the “kcat/KM for gelatinases relative to other MMP family members” value in data set [4] was “more than 10 fold”. Besides, the TM in [5] was 45.0 °C. Besides, in [6], the Km is 4.4 µM, the kcat is 0.061 s⁻¹ and the kcat/KM is listed as 14 × 10^3 s^−1M^−1. Moreover, in data set [7], the Km was 8.1 µM, the kcat was 0.044 s⁻¹ and the kcat/KM is given as 5.4 × 10^3 s^−1M^−1.

On to “(GPO)5GPKGPPG~VVGEK(PEG2-cypate)GEQ(GPO)5 [cypate3-(PEG)2-THP]”, for which the kcat/KM in data set [8] was 9100 M⁻¹ s⁻¹; in [8] (Table 1), 9.1 × 10^3 s^−1M^−1; in [10], 9100 M⁻¹ s⁻¹; in [10] (Table 1), 9.1 × 10^3 s^−1M^−1. The kcat in [8] was 0.099 s⁻¹; in data set [10], 0.202 s⁻¹. Moreover, the Km in data set [8] was 10.9 µM; in data set [10], 22.2 µM. For the same compound, the TM in [9] was 45.5^b °C. In data set [11], the “quenching efficiency, comparison with and without PEG spacer” value is recorded as “similar”.

In the case of “(GPO)5GPKGPPG~VVGEK(cypate)GEQ(GPO)5 [cypate3-THP]”, in [12], the selectivity of hydrolysis result was “efficiently hydrolyzed selectively by MMP-2 and -9”. Besides, in [13], the “additional absorption peak (aggregate)” value worked out at 710 nm and the main absorption peak is 780 nm. For the same compound, the aggregation result in data set [13] (300 nM, up to 1.5 μM) is on record as “significant intramolecular H-aggregation”. In addition, in data set [8], the kcat/KM was determined as 6800 M⁻¹ s⁻¹, the kcat is 0.056 s⁻¹ and the Km came out at 8.19 µM. For the same compound, the kcat/KM in data set [8] (Table 1) was 6.8 × 10^3 s^−1M^−1. Moreover, the TM in [9] was 50.5^b °C. Moreover, the “average tumor to background ratio” value in data set [14] (4 hours post-injection, n = 3) turned out to be 10.2. In data set [14] (after 24 h), the clearance of fluorescence result is “slowly cleared from most tissues after 24 h”. For the same compound, the “time of peak normalized fluorescence intensity” value in [14] (post-injection, n = 3) is 4 h. The “fluorescence enhancement within the tumor” value in [14] (abstract) is listed as “significant fluorescence enhancement within the tumor”. Besides, in data set [14] (pmol cypate/mm^3 tumor volume, 1 hour post-injection, n = 3), the “normalized tumor fluorescence intensity” value is recorded as “relatively low”. In addition, in [10], the kcat/KM was determined as 6400 M⁻¹ s⁻¹, the catalytic constant (kcat) came out at 0.142 s⁻¹ and the Km amounted to 22.3 µM. In data set [10] (Table 1), the kcat/KM is 6.4 × 10^3 s^−1M^−1. The “quenching efficiency, comparison with and without PEG spacer” value in data set [11] is listed as “similar”.

As for PLGVR [MMPSense], the “visualization of HT-1080 xenografts” value in data set [1] (NIR reflectance imaging) was “enabled the visualization of the HT-1080 xenografts”.
